Values without a mark were called inactive. Inconclusive results are not listed. Calls of active or inactive are those of the source.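 Rule for the calls, unless noted: active = RAM network inhibition above 8.4% in each of two replicates, 3 SD over the compound average; inconclusive = above 8.4% inhibition in only one replicate; inactive = 8.4% inhibition or less in each replicate.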

The nature of test [1]: OD615 S. cerevisiae growth inhibition, permissive medium, pilot counter-assay, permissive growth control for S. cerevisiae lifespan shortening project (AID 705;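 active = growth inhibition above 25% in both replicates, a cutoff set 3 SD above the mean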). The conditions noted are these: OD615, 24 h, at 10 µM, hits give high values. An outline of the steps:
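Material: engineered DeaD yeast; compound dosing: one dose 10 µM, DMSO 0.25% final; measure: yeast growth inhibition indicated by reduced 24 h OD615; detection: OD615 turbidity read; incubation: cells pre-grown 4 h, then 24 h compound exposure, 30 °C humidified; medium: permissive synthetic complete medium with raffinose and galactose carbon sources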

A short description of test [2]: Restrictive medium S. cerevisiae growth inhibition, OD615, pilot screen of yeast lifespan reduction project, restrictive growth control (AID 706;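 active = growth inhibition above a set limit, 3 SD over mean compound inhibition, in both replicates, cut at about 43% in these data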;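 note: modified DeaD lifespan yeast strain shifted to restrictive glucose medium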). The note with it: OD615, 48 h, at 10 µM, hits give high values. An outline of the steps:
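material = engineered S. cerevisiae DeaD strain | medium = glucose-based CSMM-D restrictive medium | times = 4 h pre-incubation, 48 h exposure at 30 °C | technique = OD615 absorbance reading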

Test [3] can be described thus: viability gain of MRP-1-high H69AR cells under doxorubicin, pilot screen, MRP-1 activator project, CellTiter-Glo, duplicate (AID 807;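 active = viability increase at or above a cutoff of the median across tested compounds plus 3 SD, cut at about 8.5% in these data, passing the limit was not always enough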;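 note: compound pretreatment 18-22 h then 72 h combined with doxorubicin; 0% = doxorubicin alone and 100% = vehicle without doxorubicin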). The note with it: H69AR viability with doxorubicin, CellTiter-Glo luminescence; at 10 µM; hits give high values. (ATP-based viability assays read luminescence as a measure of living cells.)
Test [4] is described as follows: growth suppression of beta-catenin knockout HCT116, pilot screen, human colon tumor cells (AID 823;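 active = cell viability at or below a set limit in both duplicate runs, the limit being the all-compound median minus 4 SD, cut at about 23% in these data, passing the limit was not always enough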;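 note: 0% = wells killed by 20 µM Hyamine and 100% = untreated DMSO cell wells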). The conditions noted are these: CellTiter-Glo, 60 h, at 10 µM, hits give low values.
Test [5] in a line: growth suppression of PTEN-deleted HCT116, pilot screen, cell-based, HCT116 clonal line, CellTiter-Glo (AID 824;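 active = viability at or below 27.92% in each of two runs, the all-compound median minus 4 SD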;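 note: 0% = 20 µM Hyamine control and 100% = vehicle cell control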). The note with it: 60 h, at 10 µM, hits give low values.
Test [6] can be described thus: inhibitors of the yeast RAM network, pilot screen, dse1pr::URA3 reporter, 5-FOA selection (AID 869;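 active = inhibition over a set limit, the all-compound mean plus 3 SD, in both replicate runs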;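 note: 0% = DMSO wells with no growth and 100% = 10 µM 1-NA-PP1 with full growth; RAM network block rescues cells from 5-FOA so hits raise OD615 growth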). The conditions noted are these: S. cerevisiae dse1pr::URA3 5-FOA growth, OD615, 2 d; at 10 µM; hits give high values; strain carries analog-sensitive mutant Cbk1 kinase.
A short description of test [7]: RAM signaling pathway blockade in yeast – S. cerevisiae, Pdr1DBD-CYC8 efflux-inhibited sensitized strain, primary screen (AID 1298).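 Note: 0% = DMSO untreated cells without growth and 100% = 10 µM 1-NA-PP1 full growth; higher means more yeast growth rescued from 5-FOA killing.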 The note with it: S. cerevisiae cbk1-as DSE1-URA3 strain, 5-FOA growth OD615, 2 d; at 50 µM; hits give high values.

As usually defined, the viability is a read-out of living cells in per cent, often relative to untreated cells. One may read the inhibition as the share of the control response that was lost under treatment. In the case of `C=CCn1c(=NC(=O)C2CC2)sc2cc(NC(C)=O)ccc21`, the growth inhibition in test [1] is -3%; in test [2], -3.58%. For the same molecule, the viability increase in test [3] was -4.77%. The viability is 95.7% in test [4] and 101% in test [5]. For the same molecule, in test [6], the inhibition was 0.675%. For the same molecule, the RAM network inhibition in test [7] is 0.32%.

As for `COc1cc(NC(=O)Cc2ccccc2)cc(OC)c1`, the growth inhibition in test [1] was -1.66%; in test [2], -4.67%. The viability increase in test [3] was -2.51%. Further, the viability is 107% in test [4] and 96.7% in test [5]. Also, the inhibition in test [6] was 1.11%. Besides, the RAM network inhibition in test [7] is 0.25%.

For `O=C(CCC1CCCC1)N1CCN(C(=O)c2ccco2)CC1`, the values for the growth inhibition in test [1] and in test [2] were -5.94% and -2.57%, respectively. The viability increase in test [3] was -3.59%. Further, the viability is 86.3% in test [4] and 83.2% in test [5]. The inhibition in test [6] is 1.39%. Also, in test [7], the RAM network inhibition was 0.98%.

Consider `COc1ccc(C(c2sc3ncnn3c2O)N2CC(C)OC(C)C2)cc1OC` (stereo unspecified), for which the values for the growth inhibition in test [1] and in test [2] were 0.335% and -6.37%, respectively. In addition, in test [3], the viability increase is -1%. Moreover, the figures for the viability in test [4] and in test [5] were 102% and 87.3%, respectively. For the same molecule, the inhibition in test [6] was 0.55%. The RAM network inhibition in test [7] was 0.12%.

Regarding `Cn1c(=O)[nH]c(=O)c2c1nc(N1CCN(c3ccccc3)CC1)n2CCSc1ncccn1`, the growth inhibition was -4.54% in test [1] and 7.86% in test [2]. In test [3], the viability increase was -2.82%. In addition, the viability in test [4] was 93%; in test [5] it was 82.6%. In test [6], the inhibition is 0.42%. The RAM network inhibition in test [7] is 4.89%.

Consider `Cc1cc(NC(=O)CN2CCCCC2C)nc2c1c(=O)oc1ccccc12` (stereo unspecified), for which the growth inhibition in test [1] was 4.45%; in test [2] it was -0.735%. Besides, in test [3], the viability increase was -0.4%. Moreover, the viability in test [4] is 102%; in test [5], 95.9%. Besides, the inhibition in test [6] is 1.36%. In test [7], the RAM network inhibition was 0.77%.

`CCc1ncc(C(=O)c2ccc(OC)cc2)n1C`: the growth inhibition in test [1] was 1.37%; in test [2], -0.315%. Moreover, the viability increase in test [3] is 3.42%. For the same molecule, the viability in test [4] was 105%; in test [5], 104%. Also, the inhibition in test [6] was 0.225%. The RAM network inhibition in test [7] is 5.28%.

On to `COc1ccc(CC(=O)N2CCN=C2SC)cc1`, for which the growth inhibition was 3.24% in test [1] and -0.34% in test [2]. For the same molecule, the viability increase in test [3] is 1.06%. The values for the viability in test [4] and in test [5] were 99.3% and 103%, respectively. Further, the inhibition in test [6] was 1.54%. Moreover, in test [7], the RAM network inhibition is 0.48%.

Take `Cc1ccc(C)c(NC(=O)CSc2nnc(-c3ccccc3)n2N)c1`: the growth inhibition is -4.36% in test [1] and -8.22% in test [2]. Besides, the viability increase in test [3] was -1.93%. The viability in test [4] was 109%; in test [5], 90.1%. In addition, the inhibition in test [6] is 1.5%. Moreover, the RAM network inhibition in test [7] is 3.95%.

As for `CCN(CC)Cc1c(O)ccc2c(-c3ccccc3)cc(=O)oc12`, the figures for the growth inhibition in test [1] and in test [2] were -5.29% and -1.64%, respectively. Besides, the viability increase in test [3] was -1.73%. The viability in test [4] was 94.3%; in test [5] it was 94.7%. The inhibition in test [6] is 1.23%. Further, the RAM network inhibition in test [7] was 1.08%.

On to `O=C(NCC1OCCc2ccccc21)c1ccco1` (stereo unspecified), for which the values for the growth inhibition in test [1] and in test [2] were -13.7% and -8.18%, respectively. The viability increase in test [3] was -3.72%. Moreover, the viability in test [4] was 94.5%; in test [5] it was 96.5%. In addition, the inhibition in test [6] was 1.16%. Besides, the RAM network inhibition in test [7] is 6.11%.

With `O=S(=O)(c1ccc(N2CC=C(c3ccccc3)CC2)nc1)N1CCCC1`, the figures for the growth inhibition in test [1] and in test [2] were -6.39% and -12.5%, respectively. The viability increase in test [3] was -7%. For the same molecule, the viability is 4.45% (active) in test [4] and 3.3% (active) in test [5]. For the same molecule, the inhibition in test [6] was 2.18%. In addition, in test [7], the RAM network inhibition was 2.69%.

For the molecule `O=C(CC1SC(=Nc2ccccc2)N(CCCCO)C1=O)NCc1ccccc1` (stereo unspecified), the growth inhibition in test [1] was -5.1%; in test [2], -5.89%. For the same molecule, the viability increase in test [3] was -2.74%. For the same molecule, the values for the viability in test [4] and in test [5] were 89.5% and 86.4%, respectively. In test [6], the inhibition is 0.065%. For the same molecule, the RAM network inhibition in test [7] was 5.21%.

Consider `CCCC(=O)Nc1ccccc1-c1nnc(SC)[nH]c1=O`, for which the growth inhibition in test [1] was -10.4%; in test [2] it was 1.72%. Also, the viability increase in test [3] is -2.76%. The viability was 113% in test [4] and 99.3% in test [5]. Moreover, in test [6], the inhibition was 1.06%. Further, the RAM network inhibition in test [7] was 1.27%.

For `CCOC(=O)c1ccccc1N1C(=O)CSC1=S`, the growth inhibition in test [1] was -22.3%; in test [2], -19.6%. The viability increase in test [3] is -4.62%. Further, the viability in test [4] is 96%; in test [5], 91.1%. The inhibition in test [6] is 1.11%. Moreover, the RAM network inhibition in test [7] is 0.73%.

On to `O=C(Cc1ccccc1)Nc1c(C(=O)N2CCOCC2)cnn1-c1ccccc1`, for which the growth inhibition in test [1] is 6.39%; in test [2], -23.4%. Besides, the viability increase in test [3] was -1.59%. In addition, the viability in test [4] was 93.5%; in test [5] it was 97%. Further, in test [6], the inhibition is 1.21%. Besides, the RAM network inhibition in test [7] was 1.24%.

With `C(=N\c1nc2ccccc2n1Cc1ccccc1)/c1cccs1`, the growth inhibition in test [1] is -3.85%; in test [2], -3.94%. The viability increase in test [3] is -3.85%. Further, the viability was 88.7% in test [4] and 88.6% in test [5]. The inhibition in test [6] is 1.94%. Also, in test [7], the RAM network inhibition was 4.3%.

With `CCOC(=O)c1c(C)c(-c2ccccc2)n(CC(=O)N2CCCC2)c1C`, the growth inhibition in test [1] is -8.25%; in test [2], -12.4%. In addition, the viability increase in test [3] is -3.38%. Also, the viability is 87.6% in test [4] and 92.3% in test [5]. For the same molecule, the inhibition in test [6] is 1.31%. For the same molecule, the RAM network inhibition in test [7] is 2.73%.

Values taken from PubChem BioAssay.
